Each molecule was assayed against T1, human CYP1A2 (Homo sapiens, UniProt P05177) (assay: 7-Methoxyresorufin O-demethylation). Conditions: not given.
T1 sequence (P05177 2-516 limits assumed): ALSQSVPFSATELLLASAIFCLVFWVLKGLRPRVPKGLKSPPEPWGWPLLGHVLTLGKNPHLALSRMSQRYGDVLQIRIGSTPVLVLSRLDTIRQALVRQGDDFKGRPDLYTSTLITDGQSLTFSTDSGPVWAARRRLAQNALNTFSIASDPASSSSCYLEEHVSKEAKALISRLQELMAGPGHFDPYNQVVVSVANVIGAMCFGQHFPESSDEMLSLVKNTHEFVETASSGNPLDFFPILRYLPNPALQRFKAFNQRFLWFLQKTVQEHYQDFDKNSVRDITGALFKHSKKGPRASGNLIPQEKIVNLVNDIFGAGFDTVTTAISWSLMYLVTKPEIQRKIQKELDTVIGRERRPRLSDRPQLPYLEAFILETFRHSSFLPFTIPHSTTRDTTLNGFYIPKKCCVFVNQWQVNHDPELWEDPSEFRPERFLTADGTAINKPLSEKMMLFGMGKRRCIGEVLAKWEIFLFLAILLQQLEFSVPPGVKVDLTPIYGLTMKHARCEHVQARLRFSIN
Format: biochemical
With CCC#Cc1ccc2ccc3cccc4ccc1c2c34 [Compound 1-EEP, 1-(1-butynyl)pyrene] the IC50 was 0.43 µM.
C#Cc1ccc2ccc3cccc4ccc1c2c34 [Compound 1-EP, 1-ethynylpyrene] was tested, and the IC50 was 0.32 µM.
Molecule CC#Cc1ccc2ccc3cccc4ccc1c2c34 [Compound 1-MEP, 1-(1-propynyl)pyrene] has an IC50 of 0.06 µM.
Molecule C#Cc1ccc2c(ccc3ccccc32)c1 [Compound 2-Ephen, 2-ethynylphenanthrene] has an IC50 of 0.34 µM.
Molecule CC#Cc1ccc2c(ccc3ccccc32)c1 [Compound 2-MEPhen, 2-(1-propynyl)phenanthrene] has an IC50 of 0.6 µM.
With C#Cc1ccc2ccc3ccccc3c2c1 [Compound 3-Ephen, 3-ethynylphenanthrene] the IC50 was 0.28 µM.

Same assay, conditions: pre-incubation assays in the presence and absence of NADPH
In the case of CCC#Cc1ccc2ccc3cccc4ccc1c2c34 [Compound 1-EEP, 1-(1-butynyl)pyrene], the “Type of inhibition of P450 1A2” value is reported as “mechanism-based inhibitors”.
In the case of C#Cc1ccc2ccc3cccc4ccc1c2c34 [Compound 1-EP, 1-ethynylpyrene], the “Type of inhibition of P450 1A2” value is reported as “mechanism-based inhibitors”.
In the case of CC#Cc1ccc2ccc3cccc4ccc1c2c34 [Compound 1-MEP, 1-(1-propynyl)pyrene], the “Type of inhibition of P450 1A2” value is reported as “mechanism-based inhibitors”.
In the case of C#Cc1ccc2c(ccc3ccccc32)c1 [Compound 2-Ephen, 2-ethynylphenanthrene], the “Type of inhibition of P450 1A2” value is reported as “mechanism-based inhibitors”.
In the case of CC#Cc1ccc2c(ccc3ccccc32)c1 [Compound 2-MEPhen, 2-(1-propynyl)phenanthrene], the “Type of inhibition of P450 1A2” value is reported as “mechanism-based inhibitors”.
C#Cc1ccc2ccc3ccccc3c2c1 [Compound 3-Ephen, 3-ethynylphenanthrene] was tested, and the “Type of inhibition of P450 1A2” value was “mechanism-based inhibitors”.
For C#Cc1cc2ccccc2c2ccccc12 [Compound 9-Ephen, 9-ethynylphenanthrene], the “Type of inhibition of P450 1A2” value was “mechanism-based inhibitors”.
In the case of CC#Cc1cc2ccccc2c2ccccc12 [Compound 9-MEPhen, 9-(1-propynyl)phenanthrene], the “Type of inhibition of P450 1A2” value is reported as “mechanism-based inhibitors”.

The molecules below were run against T2, human CYP2A6 (Homo sapiens, UniProt P11509) (assay: Coumarin 7-hydroxylation assay in supersomes). Conditions: not given.
T2 sequence (P11509 1-494): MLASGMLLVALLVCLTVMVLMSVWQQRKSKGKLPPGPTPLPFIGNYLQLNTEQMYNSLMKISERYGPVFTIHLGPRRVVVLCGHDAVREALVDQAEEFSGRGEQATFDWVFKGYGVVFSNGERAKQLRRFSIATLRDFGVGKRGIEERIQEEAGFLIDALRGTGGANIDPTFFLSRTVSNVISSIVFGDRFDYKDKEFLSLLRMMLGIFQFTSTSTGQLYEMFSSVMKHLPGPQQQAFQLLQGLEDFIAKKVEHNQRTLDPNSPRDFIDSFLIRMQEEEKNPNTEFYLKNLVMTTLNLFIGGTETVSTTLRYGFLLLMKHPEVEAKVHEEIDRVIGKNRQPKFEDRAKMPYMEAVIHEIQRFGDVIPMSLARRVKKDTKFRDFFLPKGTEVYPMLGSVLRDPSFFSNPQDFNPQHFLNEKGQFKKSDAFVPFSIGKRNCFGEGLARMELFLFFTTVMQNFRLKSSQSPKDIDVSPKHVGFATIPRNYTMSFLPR
Format: biochemical
With CCC#Cc1ccc2ccc3cccc4ccc1c2c34 [Compound 1-EEP, 1-(1-butynyl)pyrene] the IC50 was > 10 µM.
C#Cc1ccc2ccc3cccc4ccc1c2c34 [Compound 1-EP, 1-ethynylpyrene] was tested, and the IC50 was > 10 µM.
In the case of CC#Cc1ccc2ccc3cccc4ccc1c2c34 [Compound 1-MEP, 1-(1-propynyl)pyrene], the IC50 is reported as > 10 µM.
In the case of C#Cc1ccc2c(ccc3ccccc32)c1 [Compound 2-Ephen, 2-ethynylphenanthrene], the IC50 is reported as > 10 µM.
For CC#Cc1ccc2c(ccc3ccccc32)c1 [Compound 2-MEPhen, 2-(1-propynyl)phenanthrene], the IC50 was > 10 µM.
For C#Cc1ccc2ccc3ccccc3c2c1 [Compound 3-Ephen, 3-ethynylphenanthrene], the IC50 was > 10 µM.
In the case of CC#Cc1cc2cccc3ccc4cccc1c4c32 [Compound 4-MEP, 4-(1-propynyl)pyrene], the IC50 is reported as > 10 µM.
For C#Cc1cc2ccccc2c2ccccc12 [Compound 9-Ephen, 9-ethynylphenanthrene], the IC50 was > 10 µM.
CC#Cc1cc2ccccc2c2ccccc12 [Compound 9-MEPhen, 9-(1-propynyl)phenanthrene] was tested, and the IC50 was > 10 µM.

These molecules were tested against T3, CYP1A1 (Homo sapiens, UniProt P04798) (assay: 7-Ethoxyresorufin O-deethylation). Conditions: not given.
T3 sequence (P04798 1-512): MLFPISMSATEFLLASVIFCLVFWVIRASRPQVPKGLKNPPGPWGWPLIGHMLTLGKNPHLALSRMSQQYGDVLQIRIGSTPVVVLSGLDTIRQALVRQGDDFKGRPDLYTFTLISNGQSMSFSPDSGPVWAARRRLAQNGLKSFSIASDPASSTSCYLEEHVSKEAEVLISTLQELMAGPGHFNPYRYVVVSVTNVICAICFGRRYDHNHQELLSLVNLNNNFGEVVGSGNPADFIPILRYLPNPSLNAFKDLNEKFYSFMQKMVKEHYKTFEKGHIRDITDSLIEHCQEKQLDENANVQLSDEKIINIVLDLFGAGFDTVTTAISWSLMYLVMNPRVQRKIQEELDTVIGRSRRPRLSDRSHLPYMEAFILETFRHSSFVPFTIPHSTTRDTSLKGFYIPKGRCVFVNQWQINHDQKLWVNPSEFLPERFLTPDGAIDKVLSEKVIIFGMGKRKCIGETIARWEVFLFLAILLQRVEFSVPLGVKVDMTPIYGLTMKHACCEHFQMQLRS
Format: biochemical
How it was run: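 Human CYP1A1 supersomes with P450 reductase in 0.1 M phosphate pH 7.6 plus MgCl2, ethoxyresorufin (1.0 mM DMSO stock) and test compound in DMSO at varied concentrations. NADPH-regenerating system starts reaction, 37°C. Product fluorescence ex 530/em 585 nm. Quadratic fit of progress curves, b term as rate. IC50 from Dixon plot x-intercept. Mechanism: 5-min 37°C pre-incubation ± NADPH before substrate.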
CCC#Cc1ccc2ccc3cccc4ccc1c2c34 [Compound 1-EEP, 1-(1-butynyl)pyrene] was tested, and the IC50 was 0.72 µM.
For C#Cc1ccc2ccc3cccc4ccc1c2c34 [Compound 1-EP, 1-ethynylpyrene], the IC50 was 0.18 µM.
Molecule CC#Cc1ccc2ccc3cccc4ccc1c2c34 [Compound 1-MEP, 1-(1-propynyl)pyrene] has an IC50 of 0.02 µM.
In the case of C#Cc1ccc2c(ccc3ccccc32)c1 [Compound 2-Ephen, 2-ethynylphenanthrene], the IC50 is reported as 0.61 µM.
CC#Cc1ccc2c(ccc3ccccc32)c1 [Compound 2-MEPhen, 2-(1-propynyl)phenanthrene] was tested, and the IC50 was 0.16 µM.
C#Cc1ccc2ccc3ccccc3c2c1 [Compound 3-Ephen, 3-ethynylphenanthrene] was tested, and the IC50 was 1.03 µM.
CC#Cc1cc2cccc3ccc4cccc1c4c32 [Compound 4-MEP, 4-(1-propynyl)pyrene] showed an IC50 of 0.37 µM.
C#Cc1cc2ccccc2c2ccccc12 [Compound 9-Ephen, 9-ethynylphenanthrene] showed an IC50 of 0.62 µM.
Work on CC#Cc1cc2ccccc2c2ccccc12 [Compound 9-MEPhen, 9-(1-propynyl)phenanthrene] yielded an IC50 of 2.63 µM.

Same assay, conditions: human, pH 7.6, probe 7-ethoxyresorufin
With CC#Cc1cc2ccccc2c2ccccc12 [Compound 9-MEPhen, 9-(1-propynyl)phenanthrene] the IC50 was 2.26 µM.

Same assay, conditions: pre-incubation assays in the presence and absence of NADPH
In the case of CCC#Cc1ccc2ccc3cccc4ccc1c2c34 [Compound 1-EEP, 1-(1-butynyl)pyrene], the “Type of inhibition of P450 1A1” value is reported as “mechanism-based inhibitors”.
For C#Cc1ccc2ccc3cccc4ccc1c2c34 [Compound 1-EP, 1-ethynylpyrene], the “Type of inhibition of P450 1A1” value was “mechanism-based inhibitors”.
For CC#Cc1ccc2ccc3cccc4ccc1c2c34 [Compound 1-MEP, 1-(1-propynyl)pyrene], the “Type of inhibition of P450 1A1” value was “mechanism-based inhibitors”.
C#Cc1ccc2c(ccc3ccccc32)c1 [Compound 2-Ephen, 2-ethynylphenanthrene] was tested, and the “Type of inhibition of P450 1A1” value was “mechanism-based inhibitors”.
In the case of CC#Cc1ccc2c(ccc3ccccc32)c1 [Compound 2-MEPhen, 2-(1-propynyl)phenanthrene], the “Type of inhibition of P450 1A1” value is reported as “mechanism-based inhibitors”.
C#Cc1ccc2ccc3ccccc3c2c1 [Compound 3-Ephen, 3-ethynylphenanthrene] was tested, and the “Type of inhibition of P450 1A1” value was “mechanism-based inhibitors”.
With CC#Cc1cc2cccc3ccc4cccc1c4c32 [Compound 4-MEP, 4-(1-propynyl)pyrene] the “Type of inhibition of P450 1A1” value was “mechanism-based inhibitors”.
With C#Cc1cc2ccccc2c2ccccc12 [Compound 9-Ephen, 9-ethynylphenanthrene] the “Type of inhibition of P450 1A1” value was “mechanism-based inhibitors”.
CC#Cc1cc2ccccc2c2ccccc12 [Compound 9-MEPhen, 9-(1-propynyl)phenanthrene] was tested, and the “Type of inhibition of P450 1A1” value was “mechanism-based inhibitors”.

The molecules below were run against T4, rat CYP2B1 (Rattus norvegicus, UniProt P00176) (assay: 7-Pentoxyresorufin O-depentylation). Conditions: not given.
T4 sequence (P00176 1-491): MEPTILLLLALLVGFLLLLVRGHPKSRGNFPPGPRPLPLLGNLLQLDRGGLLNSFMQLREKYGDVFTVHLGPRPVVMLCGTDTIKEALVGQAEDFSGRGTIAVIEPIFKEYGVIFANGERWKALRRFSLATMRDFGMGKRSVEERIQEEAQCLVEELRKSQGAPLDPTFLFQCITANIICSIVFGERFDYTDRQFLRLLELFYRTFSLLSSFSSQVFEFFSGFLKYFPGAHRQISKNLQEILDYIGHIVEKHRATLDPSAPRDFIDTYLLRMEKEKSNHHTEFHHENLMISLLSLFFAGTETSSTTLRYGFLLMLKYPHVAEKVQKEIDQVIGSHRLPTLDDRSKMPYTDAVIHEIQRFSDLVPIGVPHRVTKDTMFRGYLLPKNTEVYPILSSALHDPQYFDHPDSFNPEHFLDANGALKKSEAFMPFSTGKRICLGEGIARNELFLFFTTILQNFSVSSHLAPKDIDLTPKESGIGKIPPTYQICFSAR
Format: biochemical
How it was run: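 Rat CYP2B1 supersomes (with P450 reductase and cytochrome b5) in 0.1 M potassium phosphate pH 7.6 with MgCl2, pentoxyresorufin (1.0 mM stock in DMSO) and test compound in DMSO at several concentrations, with a DMSO-only control. Reaction started with NADPH-regenerating system at 37°C; resorufin fluorescence read over time (ex 530/em 585 nm). Rates from second-order curve fits; IC50 from Dixon plot x-intercept.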
In the case of CCC#Cc1ccc2ccc3cccc4ccc1c2c34 [Compound 1-EEP, 1-(1-butynyl)pyrene], the IC50 is reported as > 10 µM.
C#Cc1ccc2ccc3cccc4ccc1c2c34 [Compound 1-EP, 1-ethynylpyrene] gave an IC50 of 0.04 µM.
In the case of CC#Cc1ccc2ccc3cccc4ccc1c2c34 [Compound 1-MEP, 1-(1-propynyl)pyrene], the IC50 is reported as 0.83 µM.
For C#Cc1ccc2c(ccc3ccccc32)c1 [Compound 2-Ephen, 2-ethynylphenanthrene], the IC50 was 0.17 µM.
For CC#Cc1ccc2c(ccc3ccccc32)c1 [Compound 2-MEPhen, 2-(1-propynyl)phenanthrene], the IC50 was > 10 µM.
C#Cc1ccc2ccc3ccccc3c2c1 [Compound 3-Ephen, 3-ethynylphenanthrene] gave an IC50 of 0.48 µM.
With CC#Cc1cc2cccc3ccc4cccc1c4c32 [Compound 4-MEP, 4-(1-propynyl)pyrene] the IC50 was 2.26 µM.
Work on C#Cc1cc2ccccc2c2ccccc12 [Compound 9-Ephen, 9-ethynylphenanthrene] yielded an IC50 of 0.07 µM.
CC#Cc1cc2ccccc2c2ccccc12 [Compound 9-MEPhen, 9-(1-propynyl)phenanthrene] was tested, and the IC50 was > 10 µM.

— PMC2839030 (Chemical research in toxicology, 2010)
